We go through seven molecules from paper PMC7953430 (Chemical Science, 2020).

The EC50 is the concentration needed to bring the measured effect to its halfway point.

Values joined by “and” are separate entries in the source; they are usually repeats but may differ in a detail not shown here. Equal entries are not always repeated. Where two headings read alike, the source gives them in different places. Some results are limits rather than exact numbers.

The nature of data set [1]: Solubility in high ionic strength solvents. The conditions noted are these: DPBS, media. It is filed as physicochemical.
Data set [2] concerns SK-MEL-28 human skin melanoma cells. The data set is described as follows: Resazurin. It is filed as cell-based. On the technique in general: Alamar Blue is a resazurin reagent that responds to reducing activity.
For data set [3] the following is noted: aerated MeCN; cited from earlier work.
A short description of data set [4]: Singlet oxygen sensitization quantum yield. In kind it is physicochemical. The conditions noted are these: PF6 salts; for ΦΔ singlet oxygen quantum yield: air-saturated MeCN, excitation wavelength in brackets; for 1O2 quantum yield ΦΔ: MeCN. An outline of the steps:
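ΦΔ was measured from ¹O₂ emission near 1276 nm, relative to [Ru(bpy)₃](PF₆)₂ (ΦΔ = 0.56 in aerated MeCN). Samples were 5–20 μM PF₆⁻ salts in air-bubbled, CaH₂-distilled MeCN. Excitation was at the longest wavelength maximising 1268 nm emission. Absorbance and refractive index corrections were applied, in triplicate.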

In data set [5] the test system is B16-F10 murine melanotic melanoma cells. The data set is described as follows: External validation. In kind it is cell-based. An outline of the steps:
(§1)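 SK-MEL-28 and B16-F10 cells (B16-F10 grown in DMEM) in log phase were seeded and dosed with 1 nM–300 μM test compound diluted in DPBS (<1.2% v/v DMSO). Plates were irradiated 15–22 h after dosing with broadband projector visible light or a red 630 nm LED panel (33–40 mW cm⁻², 100 J cm⁻²). Resazurin was read at 48 h (530/620 nm). PI was dark EC50/light EC50.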

For data set [6], the system named is SK-MEL-28 cells. The data set is described as follows: Os-4T interassay repeats, resazurin, normoxia. It is filed as cell-based, human.
In data set [7] the test system is female C57BL/6J mice. The data set is described as follows: Maximum tolerated dose in mice. In kind it is in vivo. The conditions noted are these: ip doses above 100 mg kg^–1 (100, 125, 200); behaviour resolved after 2 h.
Data set [8] relates to SK-MEL-28 cells. The data set is described as follows: Os-4T interassay repeats, resazurin, hypoxia. It is filed as cell-based, human. Put shortly:
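Hypoxic (1% O₂) SK-MEL-28 phototoxicity was read by resazurin across repeats under three light conditions. Repeat 0 was run in 96-well plates; repeats 1–5 were run within a month in 384-well plates. Plate maps, pipette tips and seed stock (repeats 4–5) were varied, and overhead lights were off in repeat 5. Cells were at passages 10–15, with three replicates per repeat.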

For data set [9], the system named is SK-MEL-28 cells. The data set is described as follows: Resazurin. It is filed as cell-based, human. Put shortly:
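SK-MEL-28 cells were equilibrated at 1% O₂ for 2–3 h before dosing and kept hypoxic for at least 16 h. During illumination plates were sealed with qPCR films (about 20 °C, ≤1.5 h). Light was cool white (400–700 nm), green (523 nm) or red (633 nm) at 20 mW cm⁻² to 100 J cm⁻². Cells recovered in normoxia before the resazurin read. PI was dark EC50/light EC50.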

Data set [10] has as its system SK-MEL-28 cells. The data set is described as follows: NIR 753 nm photocytotoxicity on Modulight ML8500. In kind it is cell-based, human. As to conditions: 10 μM, 300 mW cm^–2, 200*2 (≥400) J cm^–2, resazurin. Put shortly:
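SK-MEL-28 wells were illuminated one by one with a 753 nm laser at a constant 300 mW cm⁻² over 0–400 J cm⁻², at 37 °C and 5% CO₂. Viability was read by resazurin relative to dark wells, in triplicate.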

In data set [11] the test system is SK-MEL-28 cells. The data set is described as follows: NIR 733 nm photocytotoxicity, normoxia. The conditions noted are these: read-out: EC50 with 733 nm light, 100 J cm^–2, 5 mW cm^–2. It is filed as cell-based, human. An outline of the steps: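 Normoxic SK-MEL-28 monolayers in 384-well plates were illuminated with a 733 nm laser through a frontal diffuser (5 mW cm⁻², 100 J cm⁻²), with sham-treated dark controls. Viability was read by resazurin and EC50 was taken from the dose–response curve.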

The test system of data set [12] is SK-MEL-28 human amelanotic melanoma cells. The data set is described as follows: External validation. The conditions noted are these: SK-MEL-28, external validation. In kind it is cell-based. Put shortly: as §1
The subject of data set [13] is SK-MEL-28 cells. The data set is described as follows: Sulforhodamine B. In kind it is cell-based, human. As to conditions: SRB, hypoxia, across light treatments.
Setting [14] is: read-out: EC50 ± SEM Dark, normoxia 18.5–21% O2, no light.
Setting [15] is: read-out: visible EC50, normoxia, visible light 100 J cm^–2.

For the molecule `[Cl-].[Cl-].[Os+2].c1cnc2c(c1)ccc1cccnc12.c1cnc2c(c1)ccc1cccnc12.c1cnc2c(c1)ccc1cccnc12` [[Os(phen)3]Cl2, reference compound], the “solubility in high ionic strength solvents” value in data set [1] was more than 300 µM. For the same molecule, in data set [2] (normoxia, visible, green or red), the “PI regardless of wavelength” value is recorded as 2–4. In data set [2] (setting [14]), the EC50 was determined as 158000 nM.

`F[P-](F)(F)(F)(F)F.F[P-](F)(F)(F)(F)F.[Ru+2].c1ccc(-c2ccccn2)nc1.c1ccc(-c2ccccn2)nc1.c1ccc(-c2ccccn2)nc1` [[Ru(bpy)3](PF6)2]: in [3], the “ΦΔ singlet oxygen quantum yield (standard)” value was 0.56.

In the case of [Os(phen)2(IP)]^2+ [Os-0T], in data set [4], the “ΦΔ singlet oxygen quantum yield” value was 0.43 [473].

[Os(phen)2(IP-1T)]^2+ [Os-1T]: the “ΦΔ singlet oxygen quantum yield” value in data set [4] is 0.42 [473].

Regarding [Os(phen)2(IP-2T)]^2+ [Os-2T], the “ΦΔ singlet oxygen quantum yield” value in [4] is 0.49 [472]. The EC50 in data set [2] (setting [14]) is 35700 nM.

As to [Os(phen)2(IP-3T)]^2+ [Os-3T], in data set [4], the “1O2 quantum yield ΦΔ” value came out at 51% and the “ΦΔ singlet oxygen quantum yield” value was 0.51 [525]. For the same molecule, the “PI Green” value in data set [2] (normoxia, dark EC50/green 523 nm EC50) was 103. In addition, the “PI Visible (phototherapeutic index)” value in [2] (normoxia, dark EC50/visible EC50) came out at 369. For the same molecule, the EC50 in data set [2] (setting [15]) turned out to be 153 nM.

Regarding [Os(phen)2(IP-4T)]^2+ [Os-4T], in [4], the “1O2 quantum yield ΦΔ” value turned out to be 95%. In addition, the “ΦΔ singlet oxygen quantum yield” value in data set [4] is 0.95 [525]. Also, the “PI Visible” value in data set [5] (B16-F10, dark EC50/visible EC50) was > 20 000 and > 10^4; in data set [9] (hypoxia 1% O2, dark EC50/visible EC50) it was more than 90. For the same molecule, the EC50 in [5] (read-out: visible EC50, B16-F10, external validation) is 15 nM; in [6] (read-out: EC50 range over repeats, green, normoxia), 1.16 to 25.4 nM; in [6] (read-out: EC50 range over repeats, red, normoxia) it was 10 to 46.2 nM; in data set [6] (read-out: EC50 range over repeats, visible, normoxia) it was 0.0178 to 8.91 nM; in [6] (read-out: average dark EC50 across repeats, either oxygen condition (normoxia and hypoxia), <7% variation), 62800 nM; in data set [6] (read-out: average normoxic EC50, green, normoxia, repeats), 11.7 nM. The EC50 in data set [6] (read-out: average normoxic EC50, red, normoxia, repeats) was 30.8 nM; in data set [6] (read-out: average normoxic EC50, visible, normoxia, repeats) it was 1.62 nM; in data set [9] (read-out: light EC50 values in hypoxia, hypoxia 1% O2, across visible, green, red light), 651 to 835 nM; in data set [11], 803 nM; in data set [12] (read-out: red EC50), 9.44 nM; in [12] (read-out: visible EC50), 2.91 nM. In addition, the EC50 stood at 1 nM in data set [2] (read-out: EC50 with green light, normoxia, green 523 nm, 100 J cm^–2); 10 nM in data set [2] (read-out: EC50 with red light, normoxia, red 633 nm, 100 J cm^–2); 65100 nM in data set [2] (setting [14]); 0.018 nM in data set [2] (setting [15]). Further, in data set [7], the observed clinical toxicity result is on record as “mild toxicity”. The “PI range across repeats and three light conditions” value in data set [8] (hypoxia 1% O2) lay within 32 to 167. Besides, the “average hypoxic PI across the three light conditions” value in data set [8] (hypoxia 1% O2, repeat 3 excluded) came to 90. Moreover, in data set [9] (hypoxia 1% O2, dark EC50/green EC50), the “PI Green” value is 91 and > 90. In data set [10], the “reduction of relative cell viability compared to dark” value was found to be 14%. For the same molecule, the “total growth inhibition (TGI), light-treated samples” value in data set [13] was 140 to 170 nM.
